Shown are actives, neighbours in structure and some others; about 3% of the full set was active somewhere.
S100A4 inh HTS: S100A4-myosin IIA interaction inhibition | actives 0.14% (n = 360,000) | S100A4/TAMRA-MyoIIA peptide fluorescence polarization | inhibition, % at 10.7 µM | P26447 | AID 652163;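 active means mean inhibition of at least 70% across replicates, with every replicate also reaching that level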
Target sequence (P26447 whole entry, looked up): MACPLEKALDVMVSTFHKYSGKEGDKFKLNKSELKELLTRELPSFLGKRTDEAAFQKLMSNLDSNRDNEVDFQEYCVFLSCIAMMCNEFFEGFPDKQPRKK
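Material: S100A4 monomer protein | Medium: HEPES pH 7.2 with CaCl2, KCl, NaCl, DTT, Triton | Reagent: Labelled myosin peptide probe, 5 nM | Doses: One dose per compound | Times: 5 min incubation before reading | Benchmarks: Neutral control DMSO, positive control TFP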
C2C12 statin: protects C2C12 myotubes from simvastatin toxicity | ATP luminescence, 48 h; scaled: DMSO 0, geranylgeraniol control 100 | rescue of ATP level, % at 7.49 µM | actives 0.78% (n = 330,000);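 active means mean ATP rescue above about 67%, or every replicate alone reaching that limit, limit read from the data, passing the limit was not always enough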;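 further: myotubes were challenged with 10 µM simvastatin during compound exposure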
SIRT5 inh: inhibitors of human sirtuin-5 desuccinylase; Q9NXA8; actives 1.1% (n = 330,000); inhibition, % at 15 µM; Purified SirT5, succinyl-peptide AMC, trypsin-coupled fluorescence; AID 652115; in the data active means inhibition above about 15%
Target sequence (Q9NXA8 whole entry, looked up): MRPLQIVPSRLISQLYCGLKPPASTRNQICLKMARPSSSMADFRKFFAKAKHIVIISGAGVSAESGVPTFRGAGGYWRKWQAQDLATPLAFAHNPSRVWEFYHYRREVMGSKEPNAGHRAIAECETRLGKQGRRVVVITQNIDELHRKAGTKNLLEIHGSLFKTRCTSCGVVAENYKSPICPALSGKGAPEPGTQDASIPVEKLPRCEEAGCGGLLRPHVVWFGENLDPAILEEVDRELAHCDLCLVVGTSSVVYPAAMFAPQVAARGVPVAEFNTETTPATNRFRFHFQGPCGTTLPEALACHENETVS
Cneo AK release: causes C. neoformans cell lysis; adenylate kinase release luminescence, 4 h; normalised: neutral wells 0, clomiphene wells 100; lysis activity, % at 15 µM; actives 0.2% (n = 360,000); AID 651654;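 active means mean lysis activity across replicates of at least 80%, whatever share of replicates individually reach that level; inactive means mean lysis activity below 80%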
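Test system: log-phase Cryptococcus neoformans yeast cells; Quantity: yeast cell density of 5 × 10^6 cells/mL; Buffer or medium: YPD; Doses: single compound concentration per well; Timing: 4 h at 37 °C static, read 1 h later; Measured by: AK luminescence; Read-out basis: lysis from increased AK signal; Control set: Clomiphene as positive control.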
PGC1a acetyl inh: modulators of PGC1a acetylation; U2OS PGC1a acetylation, AlphaScreen anti-acetyl-lysine; with virally co-expressed GCN5 acetyltransferase; inhibition, % at 15.6 µM; actives 0.17% (n = 350,000);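 active means every replicate shows inhibition of at least 40%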;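 further: 0% = neutral control wells and 100% = positive control wells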
Ecoli rRNA inh: inhibitors of bacterial rRNA selective over humanized ribosomes; E. coli WT GFP vs humanized-ribosome RFP mutants, fluorescence, 24 h; stronger effect = lower value; DMSO median 0, no signal -100; AID 720706; GFP signal change (wild-type ribosome), % (no concentration beside the values); actives 1.6% (n = 350,000);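 active means significant combined selectivity score with lowered wild-type GFP, culture density cut under 30%, mutant RFP and density less affected; inactive means any of these conditions unmet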
Starred values were filed as active, the others as inactive; . = no result given; ! = not confirmed by another sample.

SMILES	S100A4 inh HTS	C2C12 statin	SIRT5 inh	Cneo AK release	PGC1a acetyl inh	Ecoli rRNA inh
CC(C)c1ccc(OCC(=O)NCc2ccccc2)cc1	-8.6	4.0	-3.3	0.2	1.1	-22.2*
CCCCn1c(N)c(S(=O)(=O)c2ccc(C)cc2)c2nc3ccccc3nc21	-12.2	.	2.4	5.6	-18.9	-7.0
CCCS(=O)(=O)c1c(S(=O)(=O)CCC)c2c(C)cccn2c1C(N)=O	.	-2.6	.	-0.6	.	.
COc1ccc(NC(=O)CC2C(=O)N(c3cccc(OC)c3)C(=O)N2CCC(C)C)cc1 (centres undefined)	.	92.5*	.	2.6	3.4	.
NNC(=O)c1[nH]c2ccc(Br)cc2c1-c1ccccc1	-15.1	.	.	.	.	-25.7*
COc1ccc(C#Cc2ccc3c(c2)O[C@H](CN(C)S(=O)(=O)c2ccccc2F)[C@H](C)CN([C@H](C)CO)S3(=O)=O)cc1	-7.3	5.3	15.5*!	2.2	-12.6	8.3
Cc1noc(C)c1NC(=O)N(C)C[C@@H]1OCCCC[C@H](C)Oc2ccc(NC(=O)Nc3ccc(F)cc3)cc2C(=O)N([C@@H](C)CO)C[C@@H]1C	2.7	.	31.2*	-0.4	2.4	-1.8
CC(C)(O)C#Cc1ccc(C(=O)NC(CCCNC(N)=O)C(=O)O)s1 (centres undefined)	6.0	4.9	-1.6	1.1	81.8*	14.5
CCC(=O)N1C[C@@H](C)[C@@H](OC)CN(C)C(=O)c2ccc(NC(=O)c3cc(C)on3)cc2OC[C@@H]1C	.	1.0	.	-4.4	-5.8	2.9
O=C(CCS(=O)(=O)c1ccccc1)NC1CCCCC1	-1.7	.	-1.7	-0.2	3.4	7.2
Cc1ccc(S(=O)(=O)Nc2ccc3c(c2)C(=O)N([C@H](C)CO)C[C@H](C)[C@H](CN(C)Cc2ccc(C(=O)Nc4ccccc4N)cc2)O3)cc1	5.2	81.9*	.	-0.6	2.1	3.0
Oc1[nH]c2ccc(Br)cc2c1N=NC(=S)NCC1CCCO1 (centres undefined)	0.6	-6.2	4.1	-0.7	6.1	-31.5*
O=C(O)CSc1ncnc2c1sc1nc(-c3ccccc3)c3c(c12)CCC3	-15.2	.	18.1*	.	-4.5	-3.9
Cc1noc(C)c1NC(=O)N(C)C[C@@H]1Oc2ccc(NC(=O)NC(C)C)cc2CC(=O)N([C@H](C)CO)C[C@H]1C	1.2	-8.0	-4.7	102.3*	-0.6	2.1
c1ccc(Cn2ncc3c(Nc4ccccc4)ncnc32)cc1	-30.5	5.9	-0.4	-0.9	.	-27.0*
C[C@H](CO)N1C[C@H](C)[C@H](CN(C)CC2CCCCC2)Oc2c(NS(=O)(=O)c3cn(C)cn3)cccc2C1=O	.	25.4	-6.4	21.0	-1.1	0.4
Cc1cccc(N=c2oc3cc(O)ccc3cc2C(N)=O)c1	.	118.3*	.	0.1	6.1	.
COc1ccc(C2CC(=O)C(C=NCCO)=C(O)C2)cc1OC (centres undefined)	.	-4.5	.	-0.2	-0.8	.
C[C@@H]1CN([C@@H](C)CO)C(=O)c2cc(C#CCN(C)C)cnc2O[C@@H]1CN(C)Cc1ccncc1	10.5	2.6	1.8	-3.3	5.7	2.4
COc1ccc(NC(=O)Nc2ccc3c(c2)C(=O)N([C@H](C)CO)C[C@H](C)[C@H](CN(C)Cc2ccc(C(F)(F)F)cc2)OCCCC[C@H](C)O3)cc1	157.4*	-68.8	1.6	1.9	-21.0	-0.4
C[C@@H]1CN([C@@H](C)CO)C(=O)Cc2cc(NS(=O)(=O)c3ccc(Cl)cc3)ccc2O[C@H]1CN(C)Cc1ccc2c(c1)OCO2	-3.7	98.7*	14.8	1.9	-17.9	-41.8
COc1ccc(-c2ccc(C3[C@@H]4CN(Cc5cccc(OC)c5)C[C@H]3N4)cc2)cc1 (some centres undefined)	14.7	.	-5.9	.	0.1	-55.8
CCCNC(=O)C[C@H]1CC[C@H]2[C@@H](COC[C@@H](O)CN2S(=O)(=O)c2ccccc2F)O1	1.8	-5.6	-7.4	4.1	-5.0	-1.4
CC(NS(=O)(=O)c1ccc2[nH]c(=O)c(=O)[nH]c2c1)C(=O)O (centres undefined)	-0.8	-2.8	24.5*	-0.7	-4.1	0.9
COc1cccc(NC(=O)CN(C)CC(=O)Nc2ccccc2-c2ccccc2)c1	0.7	14.6	-4.4	-1.0	.	-24.3*
SMILES	S100A4 inh HTS	C2C12 statin	SIRT5 inh	Cneo AK release	PGC1a acetyl inh	Ecoli rRNA inh
O=C(c1cc(COc2c(F)cccc2F)on1)N1CCc2ccccc2C1	3.8	3.7	-3.6	1.4	3.5	-22.9*
O=C(/C=C/c1ccc([N+](=O)[O-])cc1)NC1CC2CCC1C2 (centres undefined)	-46.1	.	.	.	.	-28.4*
Cc1ccc(S(=O)(=O)NCC[C@@H]2CC[C@H](NC(=O)Nc3cccc(F)c3)[C@@H](CO)O2)cc1	73.1*	-10.7	1.3	0.2	3.4	-1.9
COc1ccc(-c2cc(C(=O)Nc3ccc(S(=O)(=O)Nc4ncccn4)cc3)c3ccccc3n2)cc1	13.7	3.0	-4.8	2.2	-0.6	11.1
Cc1nc2cc(C(F)(F)F)ccc2n1CCNc1nc(-c2ccc(F)cc2)cs1	-8.6	3.0	0.2	4.0	10.7	6.1
O=S(=O)(c1ccccc1)N1CCCCN2[C@@H](CO)[C@@H](c3ccc(-c4ccccc4F)cc3)[C@@H]2C1	-22.7	13.3	3.3	3.0	-6.0	-55.5
COCCCNC(=O)c1cccn2c(=O)c3cc4ccccc4cc3nc12	-1.6	182.0*	1.0	0.1	-1.9	-9.3
O=C(c1cc(COc2ccc(F)cc2F)on1)N1C[C@H]2CC[C@H]1C2	-1.1	-5.8	-4.2	-3.6	-4.9	-6.0
CS(=O)(=O)N(CC(=O)N1CCN(Cc2ccccc2)CC1)c1cccc(F)c1	-3.2	-4.4	19.2*	-2.0	18.8	4.2
CC(=O)Nc1cccc(-c2ccnc3c2CC(C(=O)NCc2ccc(F)c(F)c2)O3)c1 (centres undefined)	1.3	-5.0	15.1*	-0.1	.	-1.3
CCc1ccc(CNCc2cccnc2)cc1	.	113.8*	.	-1.8	10.4	.
Cc1cccc(-c2ccc([C@@H]3[C@H]4CN(C(=O)c5ccc6c(c5)OCO6)CCCCN4[C@H]3CO)cc2)c1	-0.7	-14.3	6.5	86.1*	-5.8	6.4
C[C@H]1CCCCO[C@@H](CN(C)CC2CCCCC2)[C@@H](C)CN([C@@H](C)CO)C(=O)c2cc(NC(=O)Cc3ccccc3)ccc2O1	-0.5	.	-1.1	0.7	12.5	0.0
Cc1csc(NC(=O)CSCC(=O)O)c1-c1nc2ccccc2s1	12.0	.	2.2	.	-2.5	-50.7*
C[C@@H]1CCCCO[C@H](CN(C)C(=O)Nc2ccc(F)cc2)[C@H](C)CN([C@H](C)CO)C(=O)c2cc(NS(=O)(=O)c3cccs3)ccc2O1	9.6	9.5	2.2	-1.4	-7.0	-2.5
Cc1c(C(=O)N(Cc2ccccc2)C2CCS(=O)(=O)C2)oc2ccccc12 (centres undefined)	2.7	11.5	15.7*	-2.1	15.7	1.4
Cc1cccc(-n2ncc3c(NCc4ccccc4)ncnc32)c1	57.2	-145.4	-6.0	0.9	-7.8	-13.9
O=C1CCCC/C1=C\Nc1ccc(C(=O)O)c(O)c1	5.2	8.1	23.1*	.	.	16.6
Cc1noc(C)c1NC(=O)Nc1ccc2c(c1)C(=O)N([C@@H](C)CO)C[C@@H](C)[C@@H](CN(C)C(=O)C1CCCCC1)OCCCC[C@H](C)O2	-4.1	.	0.4	-0.6	5.1	-1.6

Screens (PubChem BioAssay)
